Measurements taken from ChEMBL document CHEMBL1144785, “Antiplasmodial triterpenoids from Ekebergia capensis” (J Nat Prod, 2008).
Active and inactive are the calls of the source. No cut-off for these calls is given here.

Columns and labels:
[1] = system: Plasmodium berghei; assay: Antimalarial activity in Plasmodium berghei NK65 infected ICR mice (Mus musculus) as reduced parasitemia at 250 mg/kg/day peroral dose for 4 days; format: functional; design: scale not given: the % may be the effect or the level left; conditions: route oral
Method in brief: (§1)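 Peters 4-day suppressive test in 7-week-old outbred SPF male ICR mice, five per group. Mice infected i.p. with 10^5 P. berghei NK65-parasitized erythrocytes taken from donor mice. Compound dissolved in DMSO and diluted with distilled water (final DMSO below 0.2%). Given orally by metal catheter once daily for 4 days, first dose 2–4 h p.i.; controls received distilled water. Day-4 Giemsa tail-blood smears scored microscopically; suppression calculated against controls.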

[2] = system: Plasmodium berghei; assay: Antimalarial activity in […] NK65 infected ICR mice (Mus musculus) as reduced parasitemia at 500 mg/kg/day peroral dose after 4 days; format: functional; design: scale not given: the % may be the effect or the level left; conditions: route oral
Method in brief: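 Male ICR mice, 7 weeks old, were infected ip with 10^5 P. berghei NK65-parasitized erythrocytes from donor mice, five per group. Dosing began 2–4 h p.i., given orally by metal catheter once daily for 4 days. Compound was in DMSO diluted with distilled water (final DMSO <0.2%); controls got water. On day 4, tail-vein Giemsa smears gave parasitemia; suppression was calculated versus control.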

[3] = system: Plasmodium falciparum; assay: Antiplasmodial activity against chloroquine-resistant Plasmodium falciparum K1; format: functional, organism-based
Method in brief: (§2)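 Synchronous cultures in RPMI 1640 with 10% human serum, 25 mM HEPES (pH 7.2), hypoxanthine and 2% hematocrit type O+ RBCs, under 5% CO2/5% O2/90% N2 at 37 °C. DMSO stocks were serially diluted 2-fold and added to infected RBCs at 0.5% parasitemia, then incubated 52 h. Ring forms on Giemsa smears were counted against controls. Single assay per concentration; IC50 by probit.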

[4] = system: Plasmodium berghei; assay: Antimalarial activity in Plasmodium berghei NK65 infected ICR mice (Mus musculus) as reduced parasitemia at 100 mg/kg/day peroral dose for 4 days; format: functional; method in brief: as §1
[5] = system: Plasmodium falciparum; assay: Antiplasmodial activity against chloroquine-susceptible Plasmodium falciparum FCR3; format: functional, organism-based; method in brief: as §2

| SMILES | Activity [1] [%] | Activity [2] [%] | IC50 [3] [µM] | Activity [4] | IC50 [5] [µM] | Activity ([4]; route oral) [%] |
| --- | --- | --- | --- | --- | --- | --- |
| C/C(=C\CC/C=C(\C)CC/C=C(\C)CC[C@@H](O)[C@@](C)(O)CO)CC/C=C(\C)CC[C@@H](O)C(C)(C)O | 41.2 | 52.9 | 7 | inactive | 18 | – |
| C/C(=C\CC/C=C(\C)CC[C@@H](O)[C@]1(C)CC[C@H](C(C)(C)O)O1)CC[C@@H](O)[C@]1(C)CC[C@H](C(C)(C)O)O1 [EKEBERIN D4] | – | – | – | – | 40 | – |
| CC(=O)OC[C@](C)(O)[C@H](O)CC/C(C)=C/CC/C(C)=C/CC/C=C(\C)CC/C=C(\C)CC[C@@H](O)C(C)(C)O [EKEBERIN D5] | – | – | 137 | – | 55 | – |
| CC(=O)OC[C@](C)(O)[C@@H](CC/C(C)=C/CC/C(C)=C/CC/C=C(\C)CC/C=C(\C)CC[C@@H](O)C(C)(C)O)OC(C)=O | – | – | 97 | – | 113 | – |
| C/C(=C\CC/C=C(\C)CC/C=C(\C)CC[C@@H](O)C(C)(C)O)CC/C=C(\C)CC[C@@H](O)C(C)(C)O | 26.5 | 20.5 | 59 | – | 55 | 26.5 |
| CC1(C)C(=O)C=C[C@]2(C)[C@H]3CC[C@@]4(C)[C@H](c5ccco5)OC(=O)[C@H]5O[C@]54[C@]3(C)C(=O)C[C@@H]12 | – | – | – | – | 6 | – |
